In publication PMC11965407 (Translational Psychiatry, 2025):
Entries after “also recorded” stand apart in the source; their conditions may differ. Structures can show the parent of a compound that is named as a salt. Where two headings read alike, the source gives them in different places. Values belong to the compound of their own block, whether it stands above or below them.

What was measured:
[1] = test system: neuronal Kv7; conditions: read-out: IC50, neuronal Kv7 inhibition; cited from earlier work
[2] = molecular target: T1, Kv7.2 channel (Homo sapiens, UniProt O43526); experiment: Single-channel recordings; type: cell-based
Procedure, shortened: (§1)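 Cell-attached single-channel recording was done at room temperature on transfected HEK293T cells. Pipettes (8–10 MΩ) held bath solution: NaCl 150, KCl 5, MgCl2 1, CaCl2 2, HEPES 10 mM, pH 7.4. Data were […] and filtered at 0.8–1 kHz. Patch potential of 0 mV was set from Vm = RMP − Vpipette, with RMP from current clamp. Open probability and conductance came from all-point amplitude histograms, with recordings before and after drug.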

[3] = test system: hippocampal neurons; type: cell-based, rat; conditions: for depolarizing shift of resting membrane potential (RMP): hippocampal neurons
[4] = molecular target: Kv7.2/Kv7.3 channels (Homo sapiens, UniProt O43525+O43526); type: cell-based
Procedure, shortened: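 CHO cells stably expressing Kv7.2/Kv7.3 were grown in F12 with 10% FBS and 600 μg/mL G418. Cells were recorded by amphotericin B (250 μg/mL) perforated patch at room temperature. Internal was KCl 150, MgCl2 5, HEPES 10 mM, pH 7.4; external was NaCl 160, KCl 2.5, MgCl2 1, CaCl2 2, glucose 10, HEPES 20 mM, pH 7.4. Current was measured at 0 mV. Activation used −110 to 30 mV steps (10 mV increments) then 0 mV, with a Boltzmann fit. IC50 came from a logistic fit; τ from a single exponential.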

[5] = test system: Kv7.5; conditions: read-out: IC50, inhibition of Kv7.5; cited from earlier work
[6] = test system: native M-current in hippocampal neurons; experiment: Native M-current recording in cultured hippocampal neurons; type: cell-based, rat; conditions: measured at −20 mV
[7] = test system: Kv7.1-Kv7.4 channels; conditions: read-out: IC50, inhibition of Kv7.1-Kv7.4 channels; cited from earlier work
[8] = test system: F304A Kv7.2 channel; experiment: Whole-cell patch-clamp of F304A Kv7.2 mutant in HEK293T cells; type: cell-based, human; conditions: 10 or 30 µM paroxetine, vs WT Kv7.2
Procedure, shortened: (§2)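 Alanine point mutants of human Kv7.2 were made by site-directed mutagenesis and verified by sequencing. Wild-type or mutant channels were expressed in HEK293T cells and recorded by perforated whole-cell patch clamp at room temperature. Currents were recorded before and after 10 or 30 µM test compound, and inhibition was normalized and compared with wild-type Kv7.2. n = 3–6.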

[9] = molecular target: W236A Kv7.2 channel (Homo sapiens, UniProt O43526, W236A); experiment: Whole-cell patch-clamp of W236A Kv7.2 mutant in HEK293T cells; type: cell-based; conditions: HEK-293T, read-out: inhibition of W236A Kv7.2 current
Procedure, shortened: as §2

[10] = molecular target: Kv7.2 D212A/Kv7.3 heteromeric channels (Homo sapiens, UniProt O43525+O43526, D212A); experiment: Whole-cell patch-clamp of Kv7.2 D212A/Kv7.3 heteromeric channels; type: cell-based
[11] = molecular target: Kv7.2 D212A channel (Homo sapiens, UniProt O43526, D212A); experiment: Whole-cell patch-clamp of Kv7.2 D212A mutant channel; type: cell-based
[12] = molecular target: Kv7.5 (Homo sapiens, UniProt Q9NR82); experiment: Perforated whole-cell patch-clamp of Kv7.5 current in transfected HEK293T cells; type: cell-based
Sequence of Kv7.5 (Homo sapiens, UniProt Q9NR82) (Q9NR82 whole entry): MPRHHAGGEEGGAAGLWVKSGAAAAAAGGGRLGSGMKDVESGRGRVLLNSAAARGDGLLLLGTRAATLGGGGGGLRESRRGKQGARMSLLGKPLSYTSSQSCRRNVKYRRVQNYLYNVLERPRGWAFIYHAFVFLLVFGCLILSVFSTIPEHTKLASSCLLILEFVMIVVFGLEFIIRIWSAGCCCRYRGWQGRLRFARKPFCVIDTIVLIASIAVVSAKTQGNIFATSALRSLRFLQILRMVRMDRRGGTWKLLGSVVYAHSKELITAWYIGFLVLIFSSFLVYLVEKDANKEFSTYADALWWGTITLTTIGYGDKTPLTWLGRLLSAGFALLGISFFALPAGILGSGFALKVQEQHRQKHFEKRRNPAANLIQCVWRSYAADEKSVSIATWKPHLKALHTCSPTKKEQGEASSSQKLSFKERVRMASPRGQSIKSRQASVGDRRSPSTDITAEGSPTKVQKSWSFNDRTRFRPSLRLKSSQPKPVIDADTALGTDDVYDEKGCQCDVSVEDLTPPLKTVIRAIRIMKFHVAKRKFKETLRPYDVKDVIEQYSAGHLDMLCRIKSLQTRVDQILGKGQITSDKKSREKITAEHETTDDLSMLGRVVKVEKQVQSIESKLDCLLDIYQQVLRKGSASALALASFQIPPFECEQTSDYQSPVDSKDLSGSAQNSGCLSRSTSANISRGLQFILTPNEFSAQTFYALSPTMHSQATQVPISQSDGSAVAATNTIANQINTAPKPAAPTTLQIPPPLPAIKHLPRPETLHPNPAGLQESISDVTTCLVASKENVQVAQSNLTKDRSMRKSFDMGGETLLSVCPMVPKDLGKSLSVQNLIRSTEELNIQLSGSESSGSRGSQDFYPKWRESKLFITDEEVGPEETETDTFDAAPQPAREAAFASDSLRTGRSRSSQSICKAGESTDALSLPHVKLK
Procedure, shortened: (§3)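 Human Kv7.2 or Kv7.5 cDNA in pcDNA3.1 was co-transfected with GFP into HEK293T cells using lipofectamine 2000 and recorded 24 h later. Recording used perforated patch (amphotericin B 250 μg/mL in pipette) with internal KCl 150, MgCl2 5, HEPES 10 mM, pH 7.4, and external NaCl 160, KCl 2.5, MgCl2 1, CaCl2 2, glucose 10, HEPES 20 mM, pH 7.4, at room temperature. IC50 came from a logistic fit, activation curves from Boltzmann fits, and τ values from single exponentials (activation 0 mV, deactivation −120 mV).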

[13] = daily dosage of 20 mg, patients with depression; cited from earlier work
[14] = test system: Kv3.1 channels; conditions: read-out: IC50, Kv3.1 channels; cited from earlier work
[15] = test system: GIRK1/2 channels; conditions: read-out: IC50, GIRK1/2 channels; cited from earlier work
[16] = molecular target: F305A Kv7.2 channel (Homo sapiens, UniProt O43526, F305A); experiment: Whole-cell patch-clamp of F305A Kv7.2 mutant in HEK293T cells; type: cell-based; conditions: 10 or 30 µM paroxetine, vs WT Kv7.2
Procedure, shortened: as §2

[17] = molecular target: Kv7.4 (Homo sapiens, UniProt P56696); experiment: Perforated whole-cell patch-clamp of Kv7.4 current in transfected HEK293T cells; type: cell-based
Sequence of Kv7.4 (P56696 whole entry): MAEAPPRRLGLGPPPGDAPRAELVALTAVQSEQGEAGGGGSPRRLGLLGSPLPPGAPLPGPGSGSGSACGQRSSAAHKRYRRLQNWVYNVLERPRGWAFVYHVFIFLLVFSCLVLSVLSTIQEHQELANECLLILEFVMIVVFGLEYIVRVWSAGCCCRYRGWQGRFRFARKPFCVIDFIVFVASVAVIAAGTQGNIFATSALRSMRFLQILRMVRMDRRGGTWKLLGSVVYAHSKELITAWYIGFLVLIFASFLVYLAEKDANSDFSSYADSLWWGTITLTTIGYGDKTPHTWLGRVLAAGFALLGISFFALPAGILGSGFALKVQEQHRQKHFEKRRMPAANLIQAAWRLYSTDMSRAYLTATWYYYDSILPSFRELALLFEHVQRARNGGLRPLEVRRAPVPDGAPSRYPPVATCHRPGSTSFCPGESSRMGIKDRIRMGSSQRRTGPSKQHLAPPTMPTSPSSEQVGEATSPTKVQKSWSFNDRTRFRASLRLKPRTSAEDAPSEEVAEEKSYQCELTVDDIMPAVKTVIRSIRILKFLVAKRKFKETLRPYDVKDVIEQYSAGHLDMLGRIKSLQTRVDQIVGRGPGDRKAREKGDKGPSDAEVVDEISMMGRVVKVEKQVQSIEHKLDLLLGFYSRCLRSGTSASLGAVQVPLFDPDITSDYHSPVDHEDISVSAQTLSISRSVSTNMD

[18] = molecular target: L299A Kv7.2 channel (Homo sapiens, UniProt O43526, L299A); experiment: Whole-cell patch-clamp of L299A Kv7.2 mutant in HEK293T cells; type: cell-based; conditions: HEK-293T, read-out: inhibition of F299A Kv7.2 current
Procedure, shortened: as §2

[19] = molecular target: F240A Kv7.2 channel (Homo sapiens, UniProt O43526, F240A); experiment: Whole-cell patch-clamp of F240A Kv7.2 mutant in HEK293T cells; type: cell-based; conditions: HEK-293T, read-out: inhibition of F240A Kv7.2 current
Procedure, shortened: as §2

[20] = molecular target: Kv7.2/Kv7.3 single-channels (Homo sapiens, UniProt O43525+O43526); experiment: Single-channel recordings; type: cell-based; conditions: paroxetine 3 μΜ
Procedure, shortened: as §1

[21] = molecular target: Kv7.1 (Homo sapiens, UniProt P51787); experiment: Perforated whole-cell patch-clamp of Kv7.1 current in transfected HEK293T cells; type: cell-based
Sequence of Kv7.1 (P51787 whole entry): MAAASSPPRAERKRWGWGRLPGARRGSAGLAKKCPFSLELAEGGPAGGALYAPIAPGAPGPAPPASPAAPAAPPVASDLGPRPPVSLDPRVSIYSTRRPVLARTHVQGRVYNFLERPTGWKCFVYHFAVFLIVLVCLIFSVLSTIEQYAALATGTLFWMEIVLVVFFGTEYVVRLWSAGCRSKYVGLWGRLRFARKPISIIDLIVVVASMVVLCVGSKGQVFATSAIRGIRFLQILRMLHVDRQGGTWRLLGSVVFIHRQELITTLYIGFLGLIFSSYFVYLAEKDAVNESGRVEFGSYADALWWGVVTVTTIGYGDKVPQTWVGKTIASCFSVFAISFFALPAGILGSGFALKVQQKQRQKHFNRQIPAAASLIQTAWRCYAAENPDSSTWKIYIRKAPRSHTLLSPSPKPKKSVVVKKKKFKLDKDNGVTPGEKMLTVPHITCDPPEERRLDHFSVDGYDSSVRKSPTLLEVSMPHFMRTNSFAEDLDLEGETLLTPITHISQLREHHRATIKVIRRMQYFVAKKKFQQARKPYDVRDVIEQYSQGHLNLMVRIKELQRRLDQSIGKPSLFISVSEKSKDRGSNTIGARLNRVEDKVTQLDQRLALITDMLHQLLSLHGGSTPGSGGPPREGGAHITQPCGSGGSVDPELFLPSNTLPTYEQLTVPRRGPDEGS

[22] = molecular target: T1, Kv7.2 channel; experiment: Perforated whole-cell patch-clamp of Kv7.2 current in transfected HEK293T cells; type: cell-based
Procedure, shortened: as §3

SMILES: CC[C@H](C(=O)Nc1ccccc1N1CCCC1)c1ccccc1 [ML252]
IC50 [1]: 1 to 6 µM

Kv7.2 single-channel open probability ([2]; XE991 3 μΜ, control 0.21 ± 0.02): 0.05 ± 0.01
Kv7.2 single-channel conductance ([2]; XE991 3 μΜ, control 7.7 ± 0.8 pS): 8.0 ± 0.4 pS
inhibition of Kv7.2/Kv7.3 currents recorded at 0 mV ([4]; 3 μM, CHO cells, n = 5): 81.4 ± 1.5%
SMILES: O=C1c2ccccc2C(Cc2ccncc2)(Cc2ccncc2)c2ccccc21 [XE991]
firings in hippocampal neurons ([3]; 3 μM XE991, n = 6): increased firings
depolarizing shift of resting membrane potential (RMP) ([3]; 1 μΜ): 6.2 ± 2.2 mV
depolarizing shift of resting membrane potential (RMP) ([3]; 3 μΜ): 9.7 ± 1.2 mV
IC50 [5]: ~60 µM
inhibition of M-current ([6]; 3 μΜ): 21.2 ± 2.0%
IC50 [7]: 1000 to 5000 nM

inhibition at 10 µM [9]: 43.8 ± 6.8%
IC50 [10]: 9.2 ± 1.3 µM
reduction of inhibitory effect by D212A mutation versus wild type ([10]; Kv7.2 D212A/Kv7.3 vs Kv7.2/Kv7.3): approximately three-fold
Kv7.2 single-channel open probability ([2]; paroxetine 10 μM, 0 mV, cell-attached, control 0.19 ± 0.01): 0.09 ± 0.01
Kv7.2 single-channel conductance ([2]; paroxetine 10 μM, control 7.7 ± 0.4 pS): 7.7 ± 0.7 pS
IC50 [11]: 41 ± 5.6 µM
reduction of inhibitory effect by D212A mutation versus wild type ([11]; Kv7.2 D212A vs Kv7.2): approximately three-fold
IC50 [12]: 37.2 ± 5.2 µM
V1/2 of Kv7.5 in presence of paroxetine ([12]; paroxetine 20 μM, control −32.7 ± 5.7 mV): −33.6 ± 6.1 mV
τdeactivation (−120 mV) of Kv7.5 ([12]; paroxetine, control 36.7 ± 1.7 ms): 35.4 ± 5.0 ms
τactivation (0 mV) of Kv7.5 ([12]; paroxetine, control 77.4 ± 5.3 ms): 79.8 ± 17.6 ms
V1/2 of Kv7.4 in presence of paroxetine ([17]; paroxetine 20 μM, control −14.4 ± 3.6 mV): −15.2 ± 4.3 mV
τdeactivation (−120 mV) of Kv7.4 ([17]; paroxetine, control 12.1 ± 1.3 ms): 10.9 ± 1.6 ms
τactivation (0 mV) of Kv7.4 ([17]; paroxetine, control 131.5 ± 23.6 ms): 131.3 ± 22.9 ms
inhibition at 10 µM [18]: 59.4 ± 10.4%
IC50 [4]: 3.6 ± 0.2 µM
inhibition at 3 µM ([4]; CHO, read-out: inhibition of Kv7.2/Kv7.3 currents recorded at 0 mV): 62.8 ± 6.5%
τdeactivation (−120 mV) of Kv7.2/Kv7.3 ([4]; paroxetine 3 μΜ, control 14.4 ± 1.1 ms): 12.6 ± 0.7 ms
τactivation (0 mV) of Kv7.2/Kv7.3 ([4]; paroxetine 3 μΜ, control 94.5 ± 11.0 ms): 112.8 ± 9.0 ms
V1/2 (half activation voltage) of Kv7.2/Kv7.3 in presence of paroxetine ([4]; paroxetine 3 μΜ, control −3.9 ± 1.2 mV, not significant): −7.5 ± 3.5 mV
inhibition at 10 µM [19]: 46.9 ± 9.7%
open probability of Kv7.2/Kv7.3 single-channels ([20]; 0 mV, cell-attached, control 0.28 ± 0.01): 0.13 ± 0.01
single-channel conductance of Kv7.2/Kv7.3 ([20]; control 10.9 ± 1.1 pS, not altered): 10.4 ± 0.9 pS
IC50 [21]: 71.8 ± 7.9 µM
V1/2 of Kv7.1 in presence of paroxetine ([21]; paroxetine 50 μM, control −3.2 ± 2.1 mV, P < 0.05): 4.6 ± 2.1 mV
τdeactivation (−120 mV) of Kv7.1 ([21]; paroxetine near its IC50, control 39.9 ± 3.3 ms): 27.9 ± 3.6 ms
IC50 [22]: 12.3 ± 6.5 µM
inhibition at 10 µM ([22]; HEK-293T, read-out: inhibition of WT Kv7.2 current): 56.6 ± 2.9%
τdeactivation (−120 mV) of Kv7.2 ([22]; paroxetine 10 μM, control 24.9 ± 10.0 ms): 18.6 ± 6.9 ms
τactivation (0 mV) of Kv7.2 ([22]; paroxetine 10 μM, control 132.6 ± 15.0 ms): 141.7 ± 15.8 ms
V1/2 of Kv7.2 in presence of paroxetine ([22]; paroxetine 10 μM, control −12.0 ± 0.8 mV): −9.1 ± 2.0 mV
SMILES: Fc1ccc([C@@H]2CCNC[C@H]2COc2ccc3c(c2)OCO3)cc1 [paroxetine, paroxetine hydrochloride]
reduction of channel sensitivity to paroxetine by F304A mutation [8]: three-fold
resting membrane potential after drug ([3]; 3 μΜ, from −57.2 ± 3.4 mV): −48.6 ± 2.4 mV
resting membrane potential after drug ([3]; 10 μΜ, from −62.2 ± 1.7 mV): −48.5 ± 2.0 mV
firing activity of hippocampal neurons in response to current injection ([3]; paroxetine at 3 and 10 μΜ): significantly increased
brain concentrations [13]: 2 to 14 µM
IC50 [14]: 9.4 ± 0.5 µM
IC50 [15]: 13.8 ± 2.9 µM
effect of F305A mutation on paroxetine-mediated inhibition of Kv7.2 [16]: no notable effect; also recorded: does not significantly affect
inhibition of M-current ([6]; 3 μΜ): 31.5 ± 4.6%
inhibition of M-current ([6]; 10 μΜ): 52.4 ± 2.0%
